Screening data deposited in PubChem by several laboratories.
HKDC1 inh: HKDC1 hexokinase inhibitors, primary screen, biochemical, fluorescence, uHTS; recombinant HKDC1, G6PDH/diaphorase resazurin coupled fluorescence; inhibition, % at 20 µM; 0.16% of 340,000 active;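 active = inhibition above about 35% when tested at 20 µM, limit read from the data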;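 note: plate controls were DMSO wells with enzyme for no effect and DMSO wells lacking enzyme for full effect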
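Test system: HK5 enzyme. Quantity: 5 µg/mL HK5 final. Reagent: glucose and ATP substrates. Schedule: 90 min reaction incubation at room temperature, dark. Technique: resazurin-to-resorufin fluorescence via G6PDH and diaphorase coupling, 525/613 nm. Control set: DMSO wells with and without enzyme mix.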
Exocytosis inh: LAMP-1 surface exposure blockers, TALL-104 cells – cell-based, flow cytometry, MLPCN library, primary screen. TALL-104 LAMP-1 surface exposure; cells stimulated with thapsigargin and PMA. inhibition, % at 10 µM. 0.66% of 360,000 active;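 active = inhibition above about 55%, limit read from the data; inconclusive = no clear call, values can overlap the other calls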
PfG6PD inh: PfG6PD enzyme inhibitors, primary screen, biochemical, fluorescence intensity, uHTS; inhibition, % at 20 µM; 0.78% of 350,000 active; glucose-6-phosphate dehydrogenase-6-phosphogluconolactonase (Plasmodium falciparum 3D7); AID 504690, 2011; PfGluPho enzyme, NADPH resazurin-diaphorase fluorescence;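 active = inhibition reaching at least a set limit at 20 µM in the primary screen, cut at about 59% in these data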;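 note: 0% = DMSO wells with substrate and 100% = DMSO wells lacking glucose-6-phosphate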
ABHD5-PLIN5 inh: ABHD5-PLIN5 interaction inhibitors, primary screen, cell lysate, split luciferase complementation, luminescence; Split G. princeps luciferase complementation, 4 h; inhibition, % at 4 µM; 0.78% of 360,000 active;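 active = inhibition above the mean inhibition across every tested compound plus 3 SD, cut at about 22% in these data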;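 note: 0% = DMSO only wells and the 100% control is not disclosed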
Target sequence (Q00G26 whole entry, looked up): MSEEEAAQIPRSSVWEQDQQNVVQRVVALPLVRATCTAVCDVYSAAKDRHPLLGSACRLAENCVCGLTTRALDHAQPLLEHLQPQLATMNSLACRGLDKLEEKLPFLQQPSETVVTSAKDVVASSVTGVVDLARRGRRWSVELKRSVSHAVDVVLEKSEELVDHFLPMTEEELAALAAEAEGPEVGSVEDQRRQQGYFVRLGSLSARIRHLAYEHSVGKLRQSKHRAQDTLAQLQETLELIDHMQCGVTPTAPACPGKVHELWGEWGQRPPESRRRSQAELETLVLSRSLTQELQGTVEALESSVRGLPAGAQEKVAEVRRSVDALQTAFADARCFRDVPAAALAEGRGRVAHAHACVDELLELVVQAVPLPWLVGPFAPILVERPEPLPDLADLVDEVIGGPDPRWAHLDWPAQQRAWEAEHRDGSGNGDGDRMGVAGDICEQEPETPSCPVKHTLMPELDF
Target sequence (Q8WTS1 whole entry, looked up): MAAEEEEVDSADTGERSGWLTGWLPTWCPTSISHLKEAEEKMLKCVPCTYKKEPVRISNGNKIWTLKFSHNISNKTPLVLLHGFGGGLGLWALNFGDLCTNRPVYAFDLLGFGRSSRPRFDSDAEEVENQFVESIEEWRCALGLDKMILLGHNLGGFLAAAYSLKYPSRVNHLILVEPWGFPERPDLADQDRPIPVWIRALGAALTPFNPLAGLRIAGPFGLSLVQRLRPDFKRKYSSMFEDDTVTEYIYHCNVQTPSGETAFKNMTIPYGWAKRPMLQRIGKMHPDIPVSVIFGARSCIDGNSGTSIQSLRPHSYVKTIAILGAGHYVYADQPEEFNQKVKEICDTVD
ABHD5 PLIN5 conf: ABHD5-PLIN5 interaction inhibitors, confirmation, biochemical, luminescence | shares compounds with ABHD5-PLIN5 inh | inhibition, % at 4 µM | 67% of 2,200 active | AID 651612, 2012; in the data active = inhibition above about 23%;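 note: 0% = DMSO vehicle wells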
HNF4 counter: HNF4 dimerization inhibitors, counter-screen for ABHD5-PLIN5 interaction inhibitor project, biochemical, split-luciferase complementation, luminescence; shares compounds with ABHD5-PLIN5 inh; inhibition, % at 4 µM; 77% of 2,200 active; AID 651674, 2012;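 active = mean inhibition across replicate wells exceeding the computed hit threshold, cut at about 13% in these data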;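 note: light from luciferase halves that rejoin when HNF4 fusion proteins dimerize; 0% = DMSO only wells and the 100% control is not given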
* marks the source's active call; other numbers are inactive results. The list is not random: actives were taken first. Their share in the collection is about 2.2%.

`CCOC1=CC2=C(C(=O)C(Cl)=CC2=O)[C@@H]2CN(S(=O)(=O)c3ccc(C)cc3)[C@@H](c3ccccc3)[C@H]12` gave Exocytosis inh 98*, ABHD5-PLIN5 inh 53*, ABHD5 PLIN5 conf 103* and HNF4 counter 58*.
CC1(C)OC(=O)C=C[C@]2(C)[C@H]3CC[C@@]4(C)[C@H](c5ccoc5)OC(=O)[C@H]5O[C@]54[C@]3(C)C(=O)C[C@@H]12 was read as HKDC1 inh -7, Exocytosis inh -2, PfG6PD inh -8 and ABHD5-PLIN5 inh 4.
`O=C(CSc1cccc2cccnc12)N/N=C/c1cccc(O)c1` gave HKDC1 inh -1, Exocytosis inh 1, PfG6PD inh 6 and ABHD5-PLIN5 inh -3.
`Cc1c(Cl)cccc1NC(=O)CSc1ncnc2c1cnn2CCc1ccccc1` gave HKDC1 inh -8, Exocytosis inh -2, PfG6PD inh -28 and ABHD5-PLIN5 inh -4.
Screening COc1ccc(NCc2nc3ccccc3n2CCOc2ccc(C)cc2)cc1 returned HKDC1 inh 1, Exocytosis inh 8, PfG6PD inh 27, ABHD5-PLIN5 inh 25*, ABHD5 PLIN5 conf 6 and HNF4 counter 10.
For CCOc1ccc(S(=O)(=O)N(C(=O)c2ccco2)c2cc3sc(=O)oc3c3ccccc23)cc1 the results were HKDC1 inh 30, Exocytosis inh 1, PfG6PD inh 58, ABHD5-PLIN5 inh 35*, ABHD5 PLIN5 conf -62 and HNF4 counter 34*.
C=C1C(=O)C2=CC1CCC(=O)C1(C)CCC(OC(C)=O)C(C)(C)C1CC2O (stereo not given) was read as HKDC1 inh 1, Exocytosis inh 0, PfG6PD inh 0, ABHD5-PLIN5 inh 44*, ABHD5 PLIN5 conf 58* and HNF4 counter 92*.
Screening CCN(c1ccccc1)S(=O)(=O)c1ccc(NC(=O)c2nc(S(C)(=O)=O)ncc2Cl)cc1 returned HKDC1 inh 13, Exocytosis inh 26, PfG6PD inh 48, ABHD5-PLIN5 inh 78*, ABHD5 PLIN5 conf 89* and HNF4 counter 104*.
`O=C(Cc1nc2ccccc2[nH]1)c1ccc(Br)cc1` gave HKDC1 inh -22, Exocytosis inh 2, PfG6PD inh -18 and ABHD5-PLIN5 inh -6.
COc1ccc(CCC(=O)Nc2c(-c3ccc(N(C)C)cc3)[nH][nH]c2=O)cc1 was read as Exocytosis inh -3, ABHD5-PLIN5 inh 86*, ABHD5 PLIN5 conf 22 and HNF4 counter 79*.
Cc1ccc(/C=N/NC(=O)c2c(-c3ccccc3)noc2C)o1 was read as HKDC1 inh 4, Exocytosis inh -3, PfG6PD inh 36 and ABHD5-PLIN5 inh -2.
For O=C(O)Cc1sc(N/N=C\c2ccncc2)nc1-c1ccccc1 the results were HKDC1 inh 3, Exocytosis inh -1, PfG6PD inh 33, ABHD5-PLIN5 inh 24*, ABHD5 PLIN5 conf 15 and HNF4 counter 45*.
`O=C(NCc1ccccc1)C(c1ccccc1F)n1c(=O)c(-c2ccccc2)nc2ccccc21` (stereo not given) gave Exocytosis inh 9 and ABHD5-PLIN5 inh -4.
COc1cc(/C=C/C=C2/CC/C(=C/C=C/c3ccc(O)c(OC)c3)C2=O)ccc1O was read as HKDC1 inh 23, Exocytosis inh 26, PfG6PD inh 35, ABHD5-PLIN5 inh 26*, ABHD5 PLIN5 conf 62* and HNF4 counter 68*.
Screening CC(CCc1ccco1)NC(=O)CCc1nnc2ccc(NCc3ccccc3Cl)nn12 (stereo not given) returned HKDC1 inh -3, Exocytosis inh 0, PfG6PD inh 10, ABHD5-PLIN5 inh 43* and ABHD5 PLIN5 conf 40*.
`C#CCOCCOCCOCCNc1nc(N2CCN(C(=O)CCCCCCCCCCNC(=O)[C@@H]([C@H](C)O)n3cc(C)nn3)CC2)nc(N2CCN(C(=O)CCCCCCCCCCNC(=O)[C@@H]([C@H](C)O)n3cc(C)nn3)CC2)n1` gave HKDC1 inh 4, Exocytosis inh -8, PfG6PD inh 18, ABHD5-PLIN5 inh 40*, ABHD5 PLIN5 conf 8 and HNF4 counter -13.
For O=C1NN(c2ccccc2)C(=O)/C1=C/c1ccc(-c2ccc(C(=O)O)cc2)o1 the results were HKDC1 inh 4, Exocytosis inh 1, PfG6PD inh 1 and ABHD5-PLIN5 inh 3.
`O=C1CCCc2c1sc1nc3n(c(=O)c21)CCCCC3` gave HKDC1 inh 1, Exocytosis inh 0, PfG6PD inh 5 and ABHD5-PLIN5 inh 1.
For CC(O)CNc1cc(N)c([N+](=O)[O-])cc1[N+](=O)[O-] (stereo not given) the results were HKDC1 inh -4, Exocytosis inh -2, PfG6PD inh -1, ABHD5-PLIN5 inh 24*, ABHD5 PLIN5 conf 7 and HNF4 counter 6.
For COc1ccc(-n2cc(-c3ccccc3)[nH]c2=S)cc1 the results were HKDC1 inh -1, Exocytosis inh -2, PfG6PD inh 38 and ABHD5-PLIN5 inh -2.
`CN1C(=O)CC(C(=O)Nc2ccccc2F)SC1=Nc1ccc2c(c1)OCO2` (stereo not given) gave HKDC1 inh 3, Exocytosis inh -3, PfG6PD inh -13 and ABHD5-PLIN5 inh -6.
`Cc1ccc2nc(N(CCCN(C)C)C(=O)c3ccc(S(=O)(=O)N4CCc5ccccc5C4)cc3)sc2c1` gave HKDC1 inh 0, Exocytosis inh 47, PfG6PD inh 3 and ABHD5-PLIN5 inh 10.
For COc1cc(NC(=O)C/C(C)=N/NC(=O)c2cccs2)c(OC)cc1Cl the results were HKDC1 inh -11, Exocytosis inh -3, PfG6PD inh -3, ABHD5-PLIN5 inh 36*, ABHD5 PLIN5 conf 8 and HNF4 counter 16*.
For Cn1c(=O)c2[nH]c(N=NNc3ccccc3F)nc2n(C)c1=O the results were HKDC1 inh 1, Exocytosis inh 0, PfG6PD inh -4, ABHD5-PLIN5 inh 24*, ABHD5 PLIN5 conf 9 and HNF4 counter 14*.
`O=C(N/N=C/C(Br)=C/c1ccccc1)c1cc(-c2ccco2)[nH]n1` gave HKDC1 inh -5, Exocytosis inh 13, PfG6PD inh 20, ABHD5-PLIN5 inh 25*, ABHD5 PLIN5 conf 22* and HNF4 counter 72*.
O=C1C=C(C2OC(CO)C(O)C2O)C(=O)N1 (stereo not given) was read as HKDC1 inh -6, Exocytosis inh -1, PfG6PD inh 7, ABHD5-PLIN5 inh 68*, ABHD5 PLIN5 conf 48* and HNF4 counter 104*.
For Cn1cnc([N+](=O)[O-])c1S(=O)(=O)c1cccc(Cl)c1 the results were HKDC1 inh 4, Exocytosis inh 25, PfG6PD inh 7, ABHD5-PLIN5 inh 61*, ABHD5 PLIN5 conf 64* and HNF4 counter 94*.
